Data: ChEMBL document CHEMBL1153193, “Microwave-assisted synthesis and structure-activity relationships of neuroactive pyrazolo[3,4-b]pyrrolo[3,4-d]pyridine derivatives” (Bioorg Med Chem Lett, 2010)

system: Mus musculus; assay: Sedative activity in Swiss mouse assessed as reduction of locomotor activity at 10 umol/kg, ip after 40 mins; format: organism-based; details: in vivo
In short: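 Mice received a single screening dose intraperitoneally. Motor activity was counted over the 40 min after injection and expressed as movements per minute. An untreated control group and a midazolam reference group (2 mg/kg) were run alongside. Data are given as means ± SEM, and significance was tested against control.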

SMILES | Activity
Cc1ccc(N2C(=O)c3cnc4c(c(C)nn4C)c3C2=O)cc1 | Not Active
Cc1nn(C)c2ncc3c(c12)C(=O)N(c1ccc(C(=O)O)cc1)C3=O | Not Active
Cc1nn(-c2ccccc2)c2ncc3c(c12)C(=O)N(c1ccc([N+](=O)[O-])cc1)C3=O | Active
Cc1nn(-c2ccccc2)c2ncc3c(c12)C(=O)N(c1ccc(C(=O)O)cc1)C3=O | Not Active
Cc1nn(C)c2ncc3c(c12)C(=O)N(c1ccccc1)C3=O | Not Active
Cc1nn(-c2ccccc2)c2ncc3c(c12)C(=O)N(c1ccc(Cl)cc1)C3=O | Not Active
Cc1ccc(N2C(=O)c3cnc4c(c(C)nn4-c4ccccc4)c3C2=O)cc1 | Not Active
COc1ccc(N2C(=O)c3cnc4c(c(C)nn4-c4ccccc4)c3C2=O)cc1 | Active
Cc1nn(-c2ccccc2)c2ncc3c(c12)C(=O)N(c1ccccc1)C3=O | Not Active
Cc1nn(C)c2ncc3c(c12)C(=O)N(c1ccc([N+](=O)[O-])cc1)C3=O | Not Active
Cc1nn(C)c2ncc3c(c12)C(=O)N(c1ccc(Cl)cc1)C3=O | Not Active
COc1ccc(N2C(=O)c3cnc4c(c(C)nn4C)c3C2=O)cc1 | Not Active
